Entries after “also recorded” stand apart in the source; their conditions may differ. Where two headings read alike, the source gives them in different places.
How the values were obtained:
HIV-1NL4–3 [1] = assay: HIV-1/NL4–3 replication inhibition assay in MT-4 lymphocytes; assay type: cell-based; details: for activity compared with 4 (EC50 0.019 μM): HIV-1NL4–3 infected MT-4 cell lines
Method in brief: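 MT-4 cells infected with HIV-1 NL4-3 at MOI 0.01 in the presence of test compound. Culture supernatants were harvested on day 4 post-infection, and p24 antigen was measured by capture ELISA. IC50 was taken as the concentration that inhibits NL4-3 replication by 50%.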

HIV-1NL4–3 [2] = details: cited from earlier work
NL4–3/V370A = details: most prevalent bevirimat-resistant polymorphism; cited from earlier work
[3] = Human immunodeficiency virus 1, MT4, 96 h
[4] = Human immunodeficiency virus 1, Lymphocyte, read-out: PIC50 (experimental)

SMILES	IC50 (HIV-1NL4–3 [1]; [3]) [nM]	activity compared with 4 (EC50 0.019 μM) (HIV-1NL4–3 [1])	IC50 (HIV-1NL4–3 [1]; [4]) [nM]	other results
C=C(C)[C@@H]1CC[C@]2(C(=O)N3CCN(CCCCC(=O)N4CCN(C(=O)/C=C/c5ccc6c(c5)OCO6)CC4)CC3)CC[C@]3(C)[C@H](CC[C@@H]4[C@@]5(C)CC[C@H](OC(=O)CC(C)(C)C(=O)O)C(C)(C)[C@@H]5CC[C@]43C)[C@@H]12 [Compound 31]	12 ± 4.1			
C=C(C)[C@@H]1CC[C@]2(C(=O)N3CCN(C(=O)CCc4ccc5c(c4)OCO5)CC3)CC[C@]3(C)[C@H](CC[C@@H]4[C@@]5(C)CC[C@H](OC(=O)CC(C)(C)C(=O)O)C(C)(C)[C@@H]5CC[C@]43C)[C@@H]12 [Compound 13m, 4-(28-(4-(3-(Benzo[d] [1,3]dioxol-5-yl)propanoyl)piperazine-1-carbonyl)lup-20(29)-en-3b-oxy)-2,2-dimethyl-4-oxobutanoic acid]		improved or comparable activity; also recorded: improved or similar activity		
C=C(C)[C@@H]1CC[C@]2(C(=O)N3CCN(C(=O)/C=C/c4ccc(OC)c(OC)c4)CC3)CC[C@]3(C)[C@H](CC[C@@H]4[C@@]5(C)CC[C@H](OC(=O)CC(C)(C)C(=O)O)C(C)(C)[C@@H]5CC[C@]43C)[C@@H]12 [Compound 9b]	29 ± 9.3		28.8	
C=C(C)[C@@H]1CC[C@]2(C(=O)N3CCN(C(=O)/C=C/c4ccc(OCOC)c(OCOC)c4)CC3)CC[C@]3(C)[C@H](CC[C@@H]4[C@@]5(C)CC[C@H](OC(=O)CC(C)(C)C(=O)O)C(C)(C)[C@@H]5CC[C@]43C)[C@@H]12 [Compound 9r]	50 ± 21		50.1	
C=C(C)[C@@H]1CC[C@]2(C(=O)N3CCN(C(=O)/C=C/c4ccc(O)c(O)c4)CC3)CC[C@]3(C)[C@H](CC[C@@H]4[C@@]5(C)CC[C@H](OC(=O)CC(C)(C)C(=O)O)C(C)(C)[C@@H]5CC[C@]43C)[C@@H]12 [Compound 10a]	28 ± 9.8		28.2	
C=C(C)[C@@H]1CC[C@]2(C(=O)N3CCN(C(=O)/C=C/c4ccc5c(c4)OCO5)CC3)CC[C@]3(C)[C@H](CC[C@@H]4[C@@]5(C)CC[C@H](OC(=O)CC(C)(C)C(=O)O)C(C)(C)[C@@H]5CC[C@]43C)[C@@H]12 [Compound 4]	19 ± 5.4		19.1	activity increase compared with 3 against NL4–3 (HIV-1NL4–3 [2]): three-fold; activity increase compared with 3 against NL4–3/V370A (NL4–3/V370A): 51 fold
C=C(C)[C@@H]1CC[C@]2(C(=O)N3CCN(C(=O)/C=C/c4ccc(N(C)C)cc4)CC3)CC[C@]3(C)[C@H](CC[C@@H]4[C@@]5(C)CC[C@H](OC(=O)CC(C)(C)C(=O)O)C(C)(C)[C@@H]5CC[C@]43C)[C@@H]12 [Compound 9i, (E)-4-(28-(4-(3-(4-(dimethylamino)phenyl)acryloyl)piperazine-1-carbonyl)lup-20(29)-en-3β-oxy)-2,2-dimethyl-4-oxobutanoic acid]		improved or comparable activity; also recorded: improved or similar activity		
C=C(C)[C@@H]1CC[C@]2(C(=O)OCCCOC(=O)/C=C/c3ccc(OC)cc3)CC[C@]3(C)[C@H](CC[C@@H]4[C@@]5(C)CC[C@H](OC(=O)CC(C)(C)C(=O)O)C(C)(C)[C@@H]5CC[C@]43C)[C@@H]12 [Compound 20a]				fold less potent than 9e (HIV-1NL4–3 [1]; compared with piperazine-linked 9e): 11 fold
C=C(C)[C@@H]1CC[C@]2(C(=O)O)CC[C@]3(C)[C@H](CC[C@@H]4[C@@]5(C)CC[C@H](OC(=O)CC(C)(C)C(=O)O)C(C)(C)[C@@H]5CC[C@]43C)[C@@H]12 [Compound 3, 3-O-(3′,3′-dimethylsuccinyl)betulinic acid, reference compound]	65 ± 1.9		64.6	
C=C(C)[C@@H]1CC[C@]2(C(=O)N3CCN(CCCCC(=O)N4CCN(c5cc(NCc6ccccc6)ncn5)CC4)CC3)CC[C@]3(C)[C@H](CC[C@@H]4[C@@]5(C)CC[C@H](OC(=O)CC(C)(C)C(=O)O)C(C)(C)[C@@H]5CC[C@]43C)[C@@H]12 [Compound 32, 4-(28-(4-(5-(4-(6-(Benzylamino)pyrimidin-4-yl)piperazin-1-yl)-5-oxopentyl)piperazine-1-carbonyl)lup-20(29)-en-3β-oxy)-2,2-dimethyl-4-oxobutanoic acid]		improved or comparable activity; also recorded: improved or similar activity		
C=C(C)[C@@H]1CC[C@]2(C(=O)N3CCN(C(=O)/C=C/c4ccc(O)c(OC)c4)CC3)CC[C@]3(C)[C@H](CC[C@@H]4[C@@]5(C)CC[C@H](OC(=O)CC(C)(C)C(=O)O)C(C)(C)[C@@H]5CC[C@]43C)[C@@H]12 [Compound 10c, (E)-4-(28-(4-(3-(4-hydroxy-3-methoxyphenyl)acryloyl)piperazine-1-carbonyl)lup-20(29)-en-3β-oxy)-2,2-dimethyl-4-oxobutanoic acid]		improved or comparable activity; also recorded: improved or similar activity		
C=C(C)[C@@H]1CC[C@]2(C(=O)N3CCN(C(=O)/C=C/c4ccc(OCOC)c(OC)c4)CC3)CC[C@]3(C)[C@H](CC[C@@H]4[C@@]5(C)CC[C@H](OC(=O)CC(C)(C)C(=O)O)C(C)(C)[C@@H]5CC[C@]43C)[C@@H]12 [Compound 9t, (E)-4-(28-(4-(3-(3-methoxy-4-(methoxymethoxy)phenyl)acryloyl)piperazine-1-carbonyl)lup-20(29)-en-3β-oxy)-2,2-dimethyl-4-oxobutanoic acid]		improved or comparable activity; also recorded: improved or similar activity		
